Test results as given in ChEMBL document CHEMBL5108071, “Potent and Specific Activators for Mitochondrial Sirtuins Sirt3 and Sirt5” (J Med Chem, 2022).

What was measured:
[1] = target: T1, NAD-dependent protein deacylase sirtuin-5, mitochondrial (Homo sapiens, UniProt Q9NXA8); experiment: Binding affinity to N-terminal his-tagged human SIRT5 (34 to 302 residues) expressed in Escherichia coli assessed as dissociation constant using CPS1-succK537 peptide as substrate
Outline: (§1)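 MST binding: Sirt5 labelled 2 h at room temperature in the dark with twofold molar excess FITC in PBS pH 7.4, free dye removed; 10 nM labelled protein incubated with ligand plus saturating 0.5 mM peptide or 5 mM NAD+ in PBS, 10% DMSO, 30 min on ice; read at 25 °C.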

[2] = target: T1, NAD-dependent protein deacylase sirtuin-5, mitochondrial; experiment: Binding affinity to N-terminal his-tagged human SIRT5 (34 to 302 residues) expressed in Escherichia coli assessed as dissociation constant using NAD+ as substrate; outline: as §1

T1 sequence (Q9NXA8 whole entry, the tested form may be a part): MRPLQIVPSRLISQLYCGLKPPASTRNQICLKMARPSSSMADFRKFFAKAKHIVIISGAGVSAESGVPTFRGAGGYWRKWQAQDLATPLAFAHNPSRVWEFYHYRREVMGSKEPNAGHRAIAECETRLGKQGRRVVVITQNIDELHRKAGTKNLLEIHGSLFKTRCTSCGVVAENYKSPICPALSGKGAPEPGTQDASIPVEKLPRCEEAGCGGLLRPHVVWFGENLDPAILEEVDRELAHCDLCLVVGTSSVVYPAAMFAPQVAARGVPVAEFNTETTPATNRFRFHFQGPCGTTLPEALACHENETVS

- Kd [1]: 24 µM
- Kd [2]: 28 µM
Compound: CCOC(=O)C1=CN(C(=O)c2ccccc2)C=C(C(=O)OCC)C1c1ccsc1
